According to ChEMBL document CHEMBL4477169, “Vestitol Isolated from Brazilian Red Propolis Inhibits Neutrophils Migration in the Inflammatory Process: Elucidation of the Mechanism of Action” (J Nat Prod, 2016):
The source made the active and inactive calls. The rule behind the calls is not given here.

Experiments:
Mus musculus [1] = test: Antiinflammatory activity in C57BL/6 mouse assessed as reduction in LPS-induced neutrophil migration in peritoneal activity at 1 to 10 mg/kg, sc dosed 30 mins prior LPS challenge measured after 6 hrs post LPS challenge using Neubauer chamber by optical microscopic analysis; format: functional, organism-based
Summary of the method: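 Male SPF C57BL/6 mice (20−22 g) dosed sc (1, 3 or 10 mg/kg) 30 min before ip LPS (300 ng/cavity). Killed at 6 h; cavity washed with 3 mL PBS/1 mM EDTA. Total cells counted in a Neubauer chamber; differential count of 100 cells on Panotic-stained cytospins at 1000×. Neutrophils per cavity, mean ± SEM, n = 4−5.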

Mus musculus [2] = test: Antiinflammatory activity in C57BL/6 mouse assessed as reduction in CXCL1/KC release in peritoneal cavity at 10 mg/kg, sc dosed 30 mins prior LPS challenge measured after 3 hrs post LPS challenge by ELISA; format: functional, organism-based
Summary of the method: (§1)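 Male SPF C57BL/6 mice (20−22 g) given sc vehicle or test agent 30 min before ip LPS (300 ng/cavity, in saline) or mBSA (30 μg/cavity) in mBSA-immunized mice. Peritoneal fluid collected after 1.5 or 3 h. TNF-α, IL-1β, CXCL1/KC and CXCL2/MIP-2 measured by ELISA, expressed as pg/mL. Mean ± SEM, n = 4−5, Tukey's test.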

Mus musculus [3] = test: Antiinflammatory activity in C57BL/6 mouse assessed as reduction in CXCL2/MIP-2 release in peritoneal cavity at 10 mg/kg, sc dosed 30 mins prior LPS challenge measured after 3 hrs post LPS challenge by ELISA; format: functional, organism-based; summary of the method: as §1
Mus musculus [4] = test: Antiinflammatory activity in C57BL/6 mouse assessed as reduction in LPS-induced leukocyte adhesion in mesenteric venules at 10 mg/kg, sc dosed 30 mins prior LPS-challenge measured after 2 to 4 hrs post LPS challenge by intravital microscopy; format: functional, organism-based
Summary of the method: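 Mice dosed sc 30 min before ip LPS (300 ng/cavity). Animals anesthetized 2 or 4 h after the stimulus and mesentery exposed on a 37 °C thermostatted plate. Post-capillary venules of 10−18 μm diameter imaged. Rolling leukocytes counted over 10 min; cells stationary >30 s scored adherent. Five fields per animal. Mean ± SEM, n = 4−5.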

BMDM [5] = test: Antiinflammatory activity in LPS-stimulated mouse bone marrow macrophages assessed as reduction in CXCL1/KC release at 1 to 10 uM pre-incubated for 30 mins prior LPS challenge measured after 4 hrs by ELISA; format: functional, cell-based
Summary of the method: (§2)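 Femur/tibia bone marrow cells differentiated 7 days at 37 °C, 5% CO2 in RPMI with 10% FBS, penicillin, L-glutamine and 20% L929 supernatant. Macrophages seeded at 2 × 10^5/well and adhered 2 h. Pre-treated 30 min (1, 3 or 10 μM), then LPS 10 ng/mL for 4 h. Supernatant CXCL1/KC and CXCL2/MIP-2 measured by ELISA (pg/mL).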

BMDM [6] = test: Antiinflammatory activity in LPS-stimulated mouse bone marrow macrophages assessed as reduction in CXCL2/MIP-2 release at 1 to 10 uM pre-incubated for 30 mins prior LPS challenge measured after 4 hrs by ELISA; format: functional, cell-based; summary of the method: as §2
[7] = Induction of apoptosis in mouse bone marrow macrophages assessed as viable cells at 10 uM measured after 4 hrs by Annexin V-FITC/propidium iodide staining-based flow cytometry (reference value: 92 %); format: cell-based, BMDM; settings: read-out: Activity
Mus musculus [8] = test: Antiinflammatory activity in C57BL/6 mouse assessed as reduction in CXCL1/KC release in peritoneal cavity at 10 mg/kg, sc dosed 30 mins prior mBSA challenge measured after 3 hrs post mBSA challenge by ELISA; format: functional, organism-based; summary of the method: as §1
[9] = Induction of apoptosis in mouse bone marrow macrophages assessed as early apoptotic cells at 10 uM measured after 4 hrs by Annexin V-FITC/propidium iodide staining-based flow cytometry (reference value: 5.03 %); format: cell-based; settings: bmdm
[10] = Induction of apoptosis in mouse bone marrow macrophages assessed as late apoptotic cells at 10 uM measured after 4 hrs by Annexin V-FITC/propidium iodide staining-based flow cytometry (reference value: 2.29 %); format: cell-based; settings: bmdm
[11] = Induction of apoptosis in mouse bone marrow macrophages assessed as necrotic cells at 10 uM measured after 4 hrs by Annexin V-FITC/propidium iodide staining-based flow cytometry (reference value: 0.69 %); format: cell-based; settings: bmdm
Mus musculus [12] = test: Antiinflammatory activity in specific-pathogen free C57BL/6 mouse assessed as reduction in LPS-induced neutrophil migration in peritoneal activity at 10 mg/kg, sc dosed 15 mins prior LPS challenge measured after 6 hrs post LPS challenge by optical microscopic analysis; format: functional, organism-based
Summary of the method: (§3)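 Wild-type C57BL/6 or iNOS−/− male mice dosed sc (10 mg/kg), then ip LPS (300 ng/cavity) 15 min later. Killed at 6 h; peritoneal cavity washed. Total and differential cell counts done. Mean ± SEM, n = 4−5, Tukey's test.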

Mus musculus [13] = test: Antiinflammatory activity in iNOS-/- mouse assessed as reduction in LPS-induced neutrophil migration in peritoneal activity at 10 mg/kg, sc dosed 15 mins prior LPS challenge measured after 6 hrs post LPS challenge by optical microscopic analysis; format: functional, organism-based; summary of the method: as §3
Neutrophil [14] = test: Reduction in CXCL2/MIP2-induced chemotaxis in mouse bone marrow neutrophils at 3 and 10 uM pre-treated for 30 mins prior CXCL2/MIP2-challenge measured after 60 mins using Boyden's chamber by chemotaxis assay; format: functional, cell-based
Summary of the method: (§4)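 Percoll-isolated bone marrow neutrophils (1 × 10^6 cells/mL) pre-incubated 30 min at 37 °C, 5% CO2 (1, 3 or 10 μM). Boyden chamber with 5-μm membrane; CXCL2/MIP-2 30 ng/mL or LTB4 in 0.01% RPMI-BSA as chemoattractant, RPMI-BSA as negative control. Migration 60 min. Panotic-stained cells averaged over 5 fields at 1000×; triplicate, n = 3−4.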

Mus musculus [15] = organism: Mus musculus; test: Reduction in LTB4-induced chemotaxis in mouse bone marrow neutrophils at 3 and 10 uM pre-treated for 30 mins prior LTB4-challenge measured after 60 mins using Boyden's chamber by chemotaxis assay; format: functional; summary of the method: as §4
[16] = Induction of apoptosis in mouse bone marrow neutrophils assessed as viable cells at 10 uM measured after 4 hrs by Annexin V-FITC/propidium iodide staining-based flow cytometry (reference value: 90.8 %); format: cell-based, Neutrophil; settings: read-out: Activity
Neutrophil [17] = test: Induction of apoptosis in mouse bone marrow neutrophils assessed as early apoptotic cells at 10 uM measured after 4 hrs by Annexin V-FITC/propidium iodide staining-based flow cytometry (reference value: 3.49 %); format: cell-based
Neutrophil [18] = test: Induction of apoptosis in mouse bone marrow neutrophils assessed as late apoptotic cells at 10 uM measured after 4 hrs by Annexin V-FITC/propidium iodide staining-based flow cytometry (reference value: 4.8 %); format: cell-based
Neutrophil [19] = test: Induction of apoptosis in mouse bone marrow neutrophils assessed as necrotic cells at 10 uM measured after 4 hrs by Annexin V-FITC/propidium iodide staining-based flow cytometry (reference value: 0.898 %); format: cell-based
Neutrophil [20] = test: Reduction of calcium influx in CXCL2/MIP2-induced mouse bone marrow neutrophils at 10 uM measured after 30 mins by Fluo 3-AM dye-based analysis; format: functional, cell-based
Summary of the method: (§5)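 Bone marrow neutrophils (1 × 10^6/mL) loaded with Fluo 3-AM for 40 min at 37 °C, 5% CO2, then incubated 30 min with 10 μM. Plated at 2 × 10^5 cells/well. CXCL2/MIP-2 (30 ng/mL) or LTB4 added automatically in a FlexStation 3 microplate reader and calcium influx fluorescence recorded.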

Neutrophil [21] = test: Reduction of calcium influx in LTB4-induced mouse bone marrow neutrophils at 10 uM measured after 30 mins by Fluo 3-AM dye-based analysis; format: functional, cell-based; summary of the method: as §5
Neutrophil [22] = test: Effect on CXCR2 expression in mouse bone marrow neutrophils at 10 uM measured after 1.5 hrs by flow cytometric analysis; format: functional, cell-based
Summary of the method: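 Percoll-isolated (72%/65%) bone marrow neutrophils (1 × 10^6 cells/mL, ~95% pure) incubated 1.5 h with 10 μM. Stained 20 min at 4 °C with APC-anti-Ly6G (1:200) and PE-anti-CXCR2 (1:50). Fixed in PBS/2% formaldehyde; two-color flow cytometry. Mean ± SEM, n = 3−4.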

Mus musculus [23] = test: Antiinflammatory activity in C57BL/6 mouse assessed as reduction in CXCL2/MIP-2 release in peritoneal cavity at 10 mg/kg, sc dosed 30 mins prior mBSA challenge measured after 3 hrs post mBSA challenge by ELISA; format: functional, organism-based; summary of the method: as §1
Mus musculus [24] = test: Antiinflammatory activity in C57BL/6 mouse assessed as reduction in LPS-induced leukocyte rolling in mesenteric venules at 10 mg/kg, dosed 30 mins prior LPS-challenge measured by intravital microscopy
Mus musculus [25] = test: Antiinflammatory activity in C57BL/6 mouse assessed as reduction in TNFalpha release in peritoneal cavity at 10 mg/kg, sc dosed 30 mins prior LPS challenge measured after 1.5 hrs post LPS challenge by ELISA
Mus musculus [26] = test: Antiinflammatory activity in C57BL/6 mouse assessed as reduction in IL1-beta release in peritoneal cavity at 10 mg/kg, sc dosed 30 mins prior mBSA challenge measured after 3 hrs post mBSA challenge by ELISA
Mus musculus [27] = test: Antiinflammatory activity in C57BL/6 mouse assessed as reduction in mBSA-induced neutrophil migration in peritoneal activity at 1 to 10 mg/kg, sc dosed 21 days after immunization 15 mins prior to mBSA challenge measured after 6 hrs post mBSA challenge using Neubauer chamber by cell counting method

For COc1ccc([C@H]2COc3cc(O)ccc3C2)c(O)c1, the Activity (Mus musculus [1]) was “Active”, the Activity (Mus musculus [2]) was “Active” and the Activity (Mus musculus [3]) was “Active”. For the same molecule, the Activity (Mus musculus [4]) was “Active”, the Activity (BMDM [5]) was “Active” and the Activity (BMDM [6]) was “Active”. The viability at 4 h, 10 µM [7] was 89%, the Activity (Mus musculus [8]) was “Active” and the Activity [9] was 6.62%. For the same molecule, the Activity [10] was 3.35%, the Activity [11] was 1.03% and the Activity (Mus musculus [12]) was “Active”. The Activity (Mus musculus [13]) was “Active”, the Activity (Neutrophil [14]) was “Active” and the Activity (Mus musculus [15]) was “Active”. The viability at 4 h, 10 µM [16] was 93.8%, the Activity (Neutrophil [17]) was 2.93% and the Activity (Neutrophil [18]) was 2.72%. For the same molecule, the Activity (Neutrophil [19]) was 0.546%, the Activity (Neutrophil [20]) was “Active” and the Activity (Neutrophil [21]) was “Active”. For the same molecule, the Activity (Neutrophil [22]) was “inactive”, the Activity (Mus musculus [23]) was “Active” and the Activity (Mus musculus [24]) was “Active”. The Activity (Mus musculus [25]) was “inactive”, the Activity (Mus musculus [26]) was “inactive” and the Activity (Mus musculus [27]) was “Active”.
